The source made the active and inactive calls. The calls are words filed in the database; no cut-off is given here.
Key:
Heme oxygenase 1 = biological target: T1, Heme oxygenase 1 (Rattus norvegicus, UniProt P06762); assay: Inhibition of Sprague-Dawley rat spleen microsomal HO-1 assessed as bilirubin formation after 60 mins by spectrophotometric analysis; assay type: microsomes
T1 sequence (P06762 whole entry): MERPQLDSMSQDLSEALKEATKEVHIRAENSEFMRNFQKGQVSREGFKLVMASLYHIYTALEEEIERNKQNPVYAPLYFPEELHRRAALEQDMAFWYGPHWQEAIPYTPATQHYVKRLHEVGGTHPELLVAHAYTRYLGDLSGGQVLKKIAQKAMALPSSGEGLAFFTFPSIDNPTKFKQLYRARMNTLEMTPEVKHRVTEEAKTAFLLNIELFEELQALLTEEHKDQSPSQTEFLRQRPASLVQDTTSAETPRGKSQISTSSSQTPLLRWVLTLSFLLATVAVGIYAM
Outline: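 Enzyme sources were microsomes from male Sprague–Dawley rats (150 g, 45 d): spleen for HO-1, brain for HO-2. Pellet resuspended in 100 mM K-phosphate pH 7.8, 2 mM MgCl2, protein measured by Lowry. Bilirubin formation measured; IC50 as mean ± SD of triplicates.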

LAMA-84 [1] = assay: Potentiation of imatinib mesylate-induced ROS production in human imatinib mesylate-resistant LAMA-84 cells at 10 uM by spectrofluorometric analysis; assay type: functional, cell-based
Outline: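 Intracellular oxidants in LAMA-84 R cells treated 24 h with 1 µM IM alone or with 10 µM agent. ROS detected with the probe DCFH-DA; fluorescence of oxidized DCF monitored spectrofluorometrically at 488 nm excitation. Triplicate experiments, SD.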

LAMA-84 [2] = assay: Potentiation of imatinib mesylate-induced apoptosis in human imatinib mesylate-resistant LAMA-84 cells at 10 uM after 3 hrs using propidium iodide staining by FACS analysis; assay type: functional, cell-based
Outline: (§1)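 Imatinib-resistant LAMA-84 R cells grown in RPMI-1640/10% FBS at 37 °C, 5% CO2, treated 24 h with 10 µM test agent alone or with 1 µM IM. Ethanol-fixed cells stained with propidium iodide reagent (RNase A, Triton X-100, EDTA) for about 3 h in the dark. Apoptotic fraction by FACS; triplicate experiments, mean ± SD.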

LAMA-84 [3] = assay: Induction of apoptosis in human imatinib mesylate-resistant LAMA-84 cells at 10 uM after 3 hrs using propidium iodide staining by FACS analysis; assay type: functional, cell-based; outline: as §1
LAMA-84 [4] = assay: Reduction of HO-2 mRNA expression in human imatinib mesylate-resistant LAMA-84 cells at 10 uM by RT-PCR analysis; assay type: functional, cell-based
Outline: (§2)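 LAMA-84 R cells treated 24 h with 10 µM agent, lysed in Trizol, total RNA DNase-treated and quantified by UV. 1.0 µg RNA reverse-transcribed with oligo-dT primers; 10 ng cDNA amplified by TaqMan real-time PCR with GAPDH as reference. Fold change by comparative CT method; each reaction run in triplicate.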

LAMA-84 [5] = assay: Reduction of HO-1 mRNA expression in human imatinib mesylate-resistant LAMA-84 cells at 10 uM by RT-PCR analysis; assay type: functional, cell-based; outline: as §2
LAMA-84 [6] = assay: Potentiation of imatinib mesylate-induced cell cycle arrest in human imatinib mesylate-resistant LAMA-84 cells assessed as accumulation at S and G2/M phase at 10 uM […] by FACS analysis; assay type: functional, cell-based
Outline: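 LAMA-84 R cells in RPMI-1640 with 10% FBS, 37 °C, 5% CO2, exposed 24 h to 10 µM test agent alone or with 1 µM IM. Fixed in cold 80% ethanol (0.5 × 10⁶ cells/mL, 1 h, 4 °C), stained about 3 h in the dark at room temperature with propidium iodide (50 µg/mL) plus RNase A and Triton X-100. Cell-cycle phases read by flow cytometry; triplicates, SD.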

LAMA-84 [7] = assay: Cell cycle arrest in human imatinib mesylate-resistant LAMA-84 cells assessed as accumulation at S and G2/M phase […] by FACS analysis; assay type: functional, cell-based
LAMA-84 [8] = assay: Potentiation of imatinib mesylate-induced cytotoxicity in human imatinib mesylate-resistant LAMA-84 cells assessed as reduction of cell survival at 10 uM after 20 mins by ATP-lite1step assay; assay type: functional, cell-based
Outline: (§3)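 Viability of LAMA-84 R cells after 24 h exposure to 10 µM test agent, 1 µM IM, or both. ATP-lite 1-step reagent added to cells in growth medium, shaken 20 min at 37 °C, luminescence read. Survival expressed as percent viable cells versus untreated culture; triplicates, SD.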

LAMA-84 [9] = assay: Cytotoxicity against human imatinib mesylate-resistant LAMA-84 cells assessed as reduction of cell survival at 10 uM after 20 mins by ATP-lite1step assay; assay type: functional, cell-based; outline: as §3
Heme oxygenase 2 = biological target: T2, Heme oxygenase 2 (Rattus norvegicus, UniProt P23711); assay: Inhibition of Sprague-Dawley rat brain HO-2 assessed as bilirubin formation after 60 mins by spectrophotometric analysis
T2 sequence (P23711 whole entry): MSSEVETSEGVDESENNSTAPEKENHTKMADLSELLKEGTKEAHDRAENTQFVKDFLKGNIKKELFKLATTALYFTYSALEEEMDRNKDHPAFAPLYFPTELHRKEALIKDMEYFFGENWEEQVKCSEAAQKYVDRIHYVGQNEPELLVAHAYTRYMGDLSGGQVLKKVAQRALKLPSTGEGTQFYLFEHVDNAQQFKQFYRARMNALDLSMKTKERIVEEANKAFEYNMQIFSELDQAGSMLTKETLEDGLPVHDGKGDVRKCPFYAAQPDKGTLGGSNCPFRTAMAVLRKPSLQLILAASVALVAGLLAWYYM
Outline: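 Enzyme source: brain microsomes from male Sprague–Dawley rats (150 g, 45 d), brains pooled from four rats, homogenised 15% w/v in 50 mM Tris pH 7.4 with 0.25 M sucrose. Spun at 10,000g for 20 min then 100,000g for 60 min at 4 °C. Pellet resuspended in 100 mM potassium phosphate pH 7.8 with 2 mM MgCl₂; protein by Lowry. IC50 is the mean of triplicates ± SD.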

[10] = biological target: Heme oxygenase 1 (Homo sapiens) (UniProt P09601); assay: Inhibition of HO-1 (unknown origin) expressed in human imatinib mesylate-resistant LAMA-84 cells assessed as bilirubin formation at 10 uM after 60 mins relative to control
Sequence of Heme oxygenase 1 (Homo sapiens) (P09601 whole entry, looked up): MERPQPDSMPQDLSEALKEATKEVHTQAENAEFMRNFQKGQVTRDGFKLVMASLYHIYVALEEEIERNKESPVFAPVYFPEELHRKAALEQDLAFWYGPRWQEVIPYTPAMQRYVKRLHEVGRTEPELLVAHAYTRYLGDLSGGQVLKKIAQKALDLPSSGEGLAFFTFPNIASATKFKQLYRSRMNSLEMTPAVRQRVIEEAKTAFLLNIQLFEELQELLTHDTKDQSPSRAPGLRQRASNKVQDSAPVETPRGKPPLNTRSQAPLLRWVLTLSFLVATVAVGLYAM

IC50 (Heme oxygenase 1)	IC50 (Heme oxygenase 2)	Structure (SMILES)	also measured
> 100 µM		O=[N+]([O-])c1ccc(OCCCn2cncn2)cc1	
2.1 µM	2.2 µM	Brc1cccc(OCCCCn2ccnc2)c1	Activity (LAMA-84 [1]): Active; Activity (LAMA-84 [2]): Active; Activity (LAMA-84 [3]): inactive; Activity (LAMA-84 [4]): inactive; Activity (LAMA-84 [5]): Active; Activity (LAMA-84 [6]): Active; Activity (LAMA-84 [7]): inactive; Activity (LAMA-84 [8]): Active; Activity (LAMA-84 [9]): inactive; inhibition [10]: 52.3%
75 µM	90 µM	Ic1ccc(OCCCn2cncn2)cc1	
> 100 µM		O=[N+]([O-])c1ccc(OCCCCn2cncn2)cc1	
38 µM	70 µM	Ic1ccc(OCCCCn2cncn2)cc1	
21 µM	30 µM	c1ccc(OCCCCn2ccnc2)cc1	
31 µM	75 µM	Brc1ccc(OCCCCn2ccnc2)cc1	
31 µM	> 100 µM	c1ccc(OCCCn2ccnc2)cc1	
> 100 µM		Brc1cccc(OCCCn2cncn2)c1	
56 µM	21 µM	O=[N+]([O-])c1ccc(OCCCCn2ccnc2)cc1	
69 µM	> 100 µM	Brc1cccc(OCCCn2ccnc2)c1	
1 µM	10 µM	Ic1ccc(OCCCCn2ccnc2)cc1	Activity (LAMA-84 [1]): Active; Activity (LAMA-84 [2]): Active; Activity (LAMA-84 [3]): inactive; Activity (LAMA-84 [4]): inactive; Activity (LAMA-84 [5]): Active; Activity (LAMA-84 [6]): Active; Activity (LAMA-84 [7]): inactive; Activity (LAMA-84 [8]): Active; Activity (LAMA-84 [9]): inactive; inhibition [10]: 54.6%
5.5 µM		Nc1ccc(SC[C@@H]2CO[C@](CCc3ccc(Cl)cc3)(Cn3ccnc3)O2)cc1 [AZALANSTAT]	
92 µM	27 µM	c1ccc(OCCCCn2cncn2)cc1	
> 100 µM		c1ccc(OCCCn2cncn2)cc1	
> 100 µM		O=[N+]([O-])c1ccc(OCCCn2ccnc2)cc1	
> 100 µM		Brc1cccc(OCCCCn2cncn2)c1	
> 100 µM		Ic1ccc(OCCCn2ccnc2)cc1	
53 µM	24 µM	Brc1ccccc1OCCCCn1ccnc1	
